The source made the active and inactive calls. The calls are words filed in the database; no cut-off is given here.
Assays:
Mus musculus [1] = assay: Neurotoxicity in Kunming mouse at 100 mg/kg, ip after 4 hrs; assay type: toxicity, organism-based; parameters: dose 100 mg/kg, route intraperitoneal; settings: in vivo
How it was run: (§1)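 Rotarod neurotoxicity in KunMing mice (18–22 g) trained on a 3.2 cm diameter rod at 10 rpm. Compounds in DMSO were given i.p. at 30, 100 and 300 mg/kg, three mice per dose, and tested at 0.5 h and 4 h after dosing.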

Mus musculus [2] = assay: Anticonvulsant activity against maximal electric shock-induced seizures in ip dosed Kunming mouse assessed as median effective dose; assay type: functional
How it was run: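 Phase-II MES test in KunMing mice (18–22 g), DMSO vehicle, corneal electrode stimulus 0.2 s. Groups of 10 mice got a range of i.p. doses until at least three points fell within 10–90% seizure protection, giving the median effective dose. Endpoint is abolition of tonic hind-leg extension.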

[3] = Neurotoxicity in ip dosed Kunming mouse by rotarod test; assay type: toxicity, organism-based; settings: in vivo
How it was run: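 Phase-II rotarod test in KunMing mice trained on a 3.2 cm rod at 10 rpm, DMSO vehicle. Groups of 10 mice got graded i.p. doses until at least three points fell within 10–90% minimal neurotoxicity, giving the median toxic dose.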

Mus musculus [4] = assay: Anticonvulsant activity in Kunming mouse assessed as protection against maximal electric shock-induced seizures at 30 mg/kg, ip measured after 4 hrs; assay type: functional, organism-based; parameters: dose 30 mg/kg
How it was run: (§2)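 KunMing mice (18–22 g), compounds dissolved in DMSO, given i.p. at 30, 100 and 300 mg/kg, three mice per dose. Current applied through corneal electrodes for 0.2 s at 0.5 h and 4 h after dosing. Protection is abolition of tonic hind-leg extension, scored as protected/tested.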

Mus musculus [5] = assay: Anticonvulsant activity in Kunming mouse assessed as protection against maximal electric shock-induced seizures at 30 mg/kg, ip measured after 0.5 hrs; assay type: functional, organism-based; parameters: dose 30 mg/kg; how it was run: as §2
Mus musculus [6] = species on record: Mus musculus; assay: Protective index, ratio of TD50 for neurotoxicity in Kunming mouse to ED50 for inhibition of MES-induced seizures in Kunming mouse; assay type: functional
Mus musculus [7] = assay: Anticonvulsant activity in Kunming mouse assessed as protection against maximal electric shock-induced seizures at 300 mg/kg, ip measured after 0.5 hrs; assay type: functional, organism-based; parameters: dose 300 mg/kg; how it was run: as §2
Mus musculus [8] = assay: Anticonvulsant activity in Kunming mouse assessed as protection against maximal electric shock-induced seizures at 100 mg/kg, ip measured after 0.5 hrs; assay type: functional, organism-based; parameters: dose 100 mg/kg; how it was run: as §2
Mus musculus [9] = assay: Neurotoxicity in Kunming mouse at 300 mg/kg, ip after 0.5 hrs; assay type: toxicity, organism-based; parameters: dose 300 mg/kg, route intraperitoneal; settings: in vivo; how it was run: as §1
Mus musculus [10] = assay: Neurotoxicity in Kunming mouse at 300 mg/kg, ip after 4 hrs; assay type: toxicity, organism-based; parameters: dose 300 mg/kg, route intraperitoneal; settings: in vivo; how it was run: as §1
Mus musculus [11] = assay: Anticonvulsant activity in Kunming mouse assessed as protection against maximal electric shock-induced seizures at 300 mg/kg, ip measured after 4 hrs; assay type: functional, organism-based; parameters: dose 300 mg/kg; how it was run: as §2
Mus musculus [12] = assay: Anticonvulsant activity in Kunming mouse assessed as protection against maximal electric shock-induced seizures at 100 mg/kg, ip measured after 4 hrs; assay type: functional, organism-based; parameters: dose 100 mg/kg; how it was run: as §2
Mus musculus [13] = assay: Anticonvulsant activity in Kunming mouse assessed as inhibition of subcutaneous pentylenetetrazol-induced clonic seizures at 50 mg/kg, ip after 0.5 hrs; assay type: functional; parameters: scale not given: the % may be the effect or the level left
How it was run: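 Compound or vehicle (DMSO) given i.p. to KunMing mice, 10 per group, before the pentylenetetrazol challenge. Mice were held in individual cages and observed for 0.5 h. Clonic seizures, tonic seizures (hind-leg extension) and deaths were counted.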

Mus musculus [14] = assay: Anticonvulsant activity in Kunming mouse assessed as inhibition of isoniazid-induced death at 50 mg/kg, ip after 1 hrs; assay type: functional; parameters: scale not given: the % may be the effect or the level left; settings: route intraperitoneal
Mus musculus [15] = assay: Anticonvulsant activity in Kunming mouse assessed as inhibition of 3-mercaptopropionic acid-induced clonic seizures at 30 mg/kg, ip after 0.5 hrs; assay type: functional; parameters: scale not given: the % may be the effect or the level left; settings: route intraperitoneal
How it was run: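 3-Mercaptopropionic acid, 60 mg/kg in saline, was injected s.c. 0.5 h after i.p. compound or DMSO in KunMing mice, 10 per group. Clonic and tonic seizures and deaths were scored.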

Mus musculus [16] = assay: Anticonvulsant activity in Kunming mouse assessed as inhibition of subcutaneous pentylenetetrazol-induced tonic seizures at 50 mg/kg, ip after 0.5 hrs; assay type: functional; parameters: scale not given: the % may be the effect or the level left
Mus musculus [17] = assay: Anticonvulsant activity in Kunming mouse assessed as inhibition of bicuculline-induced clonic seizures at 30 mg/kg, ip after 0.5 hrs; assay type: functional; parameters: scale not given: the % may be the effect or the level left; settings: route intraperitoneal
How it was run: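 Bicuculline, 5.4 mg/kg s.c. and used within 15–45 min of preparation, was given 0.5 h after i.p. compound or DMSO to KunMing mice, 10 per group. Mice were isolated and observed for at least 0.5 h for clonic seizures, tonic seizures and lethality.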

Mus musculus [18] = assay: Anticonvulsant activity in Kunming mouse assessed as inhibition of thiosemicarbazide-induced tonic seizures at 30 mg/kg, ip after 2.5 hrs; assay type: functional; parameters: scale not given: the % may be the effect or the level left; settings: route intraperitoneal
How it was run: (§3)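 Thiosemicarbazide, 50 mg/kg i.p., was given 0.5 h after compound or DMSO to KunMing mice, 10 per group. Mice were caged individually and observed for 2.5 h for clonic and tonic seizures and deaths.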

Mus musculus [19] = assay: Neurotoxicity in Kunming mouse at 100 mg/kg, ip after 0.5 hrs; assay type: toxicity, organism-based; parameters: dose 100 mg/kg, route intraperitoneal; settings: in vivo; how it was run: as §1
Mus musculus [20] = assay: Anticonvulsant activity in Kunming mouse assessed as inhibition of isoniazid-induced tonic seizures at 50 mg/kg, ip after 1 hrs; assay type: functional; parameters: scale not given: the % may be the effect or the level left; settings: route intraperitoneal
How it was run: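 Isoniazid given at 250 mg/kg, a dose convulsing all controls, to KunMing mice pretreated i.p. with compound or DMSO. Mice were caged individually and observed for 1 h, counting clonic seizures, tonic seizures and deaths.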

Mus musculus [21] = assay: Anticonvulsant activity in Kunming mouse assessed as inhibition of isoniazid-induced clonic seizures at 50 mg/kg, ip after 1 hrs; assay type: functional; parameters: scale not given: the % may be the effect or the level left; settings: route intraperitoneal
Mus musculus [22] = assay: Anticonvulsant activity in Kunming mouse assessed as inhibition of 3-mercaptopropionic acid-induced tonic seizures at 30 mg/kg, ip after 0.5 hrs; assay type: functional; parameters: scale not given: the % may be the effect or the level left; settings: route intraperitoneal
How it was run: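 Kunming mice (18–22 g, 10/group) received test compound i.p. in DMSO; 0.5 h later 3-mercaptopropionic acid, 60 mg/kg in saline, was given s.c. Mice were scored for clonic seizures, tonic seizures (hind-leg extension) and deaths.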

Mus musculus [23] = assay: Anticonvulsant activity in Kunming mouse assessed as inhibition of bicuculline-induced death at 30 mg/kg, ip after 0.5 hrs; assay type: functional; parameters: scale not given: the % may be the effect or the level left; settings: route intraperitoneal
How it was run: (§4)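 Kunming mice (18–22 g, 10/group) received test compound i.p. in DMSO; 0.5 h later bicuculline, 5.4 mg/kg, was given s.c. within 15–45 min of preparation. Mice were isolated and observed for at least 0.5 h for clonic seizures, tonic seizures and lethality.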

Mus musculus [24] = assay: Anticonvulsant activity in Kunming mouse assessed as inhibition of bicuculline-induced tonic seizures at 30 mg/kg, ip after 0.5 hrs; assay type: functional; parameters: scale not given: the % may be the effect or the level left; settings: route intraperitoneal; how it was run: as §4
Mus musculus [25] = assay: Anticonvulsant activity in Kunming mouse assessed as inhibition of thiosemicarbazide-induced clonic seizures at 30 mg/kg, ip after 2.5 hrs; assay type: functional; parameters: scale not given: the % may be the effect or the level left; settings: route intraperitoneal; how it was run: as §3

Structure (SMILES) | Activity (Mus musculus [1]) | ED50 (Mus musculus [2]) [mg/kg] | TD50 [3] [mg/kg] | Activity (Mus musculus [4]) | Activity (Mus musculus [5]) | Ratio TD50/ED50 (Mus musculus [6]) | Activity (Mus musculus [7]) | Activity (Mus musculus [8]) | Activity (Mus musculus [9]) | Activity (Mus musculus [10]) | Activity (Mus musculus [11]) | Activity (Mus musculus [12]) | also measured
O=C1CC(c2ccccc2Cl)n2nccc2N1 (stereo unspecified) | Non-toxic | 63.4 | 94.7 | inactive | inactive | 1.5 | Active | Active | Toxic | Non-toxic | inactive | inactive | –
O=C1CC(c2ccccc2Br)n2ncnc2N1 (stereo unspecified) | Non-toxic | 19.7 | 685 | inactive | Active | 34.8 | Active | Active | Non-toxic | Non-toxic | inactive | inactive | Activity (Mus musculus [13]): 0%; Activity (Mus musculus [14]): 30%; Activity (Mus musculus [15]): 100%; Activity (Mus musculus [16]): 0%; Activity (Mus musculus [17]): 100%; Activity (Mus musculus [18]): 0%; Activity (Mus musculus [19]): Non-toxic; Activity (Mus musculus [20]): 0%; Activity (Mus musculus [21]): 100%; Activity (Mus musculus [22]): 0%; Activity (Mus musculus [23]): 50%; Activity (Mus musculus [24]): 10%; Activity (Mus musculus [25]): 100%
O=C1CC(c2ccccc2Br)n2nccc2N1 (stereo unspecified) | Non-toxic | 39.4 | 132 | inactive | inactive | 3.4 | Active | Active | Toxic | Non-toxic | inactive | inactive | –
O=C1CC(c2ccccc2F)n2ncnc2N1 (stereo unspecified) | Non-toxic | 31.7 | 456 | inactive | – | 14.4 | Active | Active | – | Non-toxic | inactive | inactive | Activity (Mus musculus [19]): Non-toxic
NC(=O)N1c2ccccc2C=Cc2ccccc21 [CARBAMAZEPINE] | – | 11.8 | – | – | – | 6.4 | – | – | – | – | – | – | Activity (Mus musculus [13]): 100%; Activity (Mus musculus [15]): 100%; Activity (Mus musculus [16]): 0%; Activity (Mus musculus [17]): 100%; Activity (Mus musculus [18]): 0%; Activity (Mus musculus [20]): 0%; Activity (Mus musculus [21]): 50%; Activity (Mus musculus [22]): 0%; Activity (Mus musculus [23]): 20%; Activity (Mus musculus [24]): 0%; Activity (Mus musculus [25]): 100%
O=C1CC(c2ccccc2)n2nccc2N1 (stereo unspecified) | Non-toxic | 47.3 | 118 | inactive | – | 2.5 | Active | Active | Toxic | Non-toxic | inactive | inactive | –
O=C1CC(c2cccc(C(F)(F)F)c2)n2ncnc2N1 (stereo unspecified) | Non-toxic | 54.8 | 158 | inactive | inactive | 2.9 | Active | Active | Toxic | Non-toxic | inactive | inactive | –

— ChEMBL document CHEMBL1806414, “Synthesis and anticonvulsant activity of 7-phenyl-6,7-dihydro-[1,2,4]triazolo[1,5-a]pyrimidin-5(4H)-ones and their derivatives” (Eur J Med Chem, 2011)
